This is a sample that favours compounds with a hit; in the whole collection about 1.4% have one here.
PG9 binder = binders of HIV-1 gp120 antibody PG9, primary screen, biochemical, TR-FRET | TR-FRET gp120-PG9 antibody binding | inhibition, % at 6.7 µM | hit rate 0.43% among 360,000; in the data active = inhibition above about 8.5%
NR2E3 ag-1 = inhibitors of NR2E3-RetCOR corepressor binding, primary screen, NR2E3 agonist project, biochemical, TR-FRET, GST-NR2E3, biotin-RetCOR | inhibition of corepressor binding, % at 4.78 µM | Photoreceptor-specific nuclear receptor (Homo sapiens), Q9Y5X4 | hit rate 0.12% among 320,000 | 1536-well | AID 2300, 2010;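 active = percent inhibition above the cutoff of mean plus 3 SD of all tested compounds, set per screening campaign, cut at about 20% in these data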
Target sequence (Q9Y5X4 whole entry, looked up): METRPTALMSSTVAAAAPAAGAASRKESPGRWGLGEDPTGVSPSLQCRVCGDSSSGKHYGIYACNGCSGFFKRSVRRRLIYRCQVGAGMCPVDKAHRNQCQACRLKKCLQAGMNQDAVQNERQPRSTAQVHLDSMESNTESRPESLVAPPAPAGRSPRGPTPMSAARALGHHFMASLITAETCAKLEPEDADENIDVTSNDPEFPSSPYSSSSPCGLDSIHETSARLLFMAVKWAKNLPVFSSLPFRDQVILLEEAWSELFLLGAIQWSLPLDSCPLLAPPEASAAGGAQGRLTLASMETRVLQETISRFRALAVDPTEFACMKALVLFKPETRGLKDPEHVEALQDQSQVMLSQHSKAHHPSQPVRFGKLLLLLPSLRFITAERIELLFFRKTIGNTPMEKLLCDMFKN
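System: GST-NR2E3 and biotin-RetCOR proteins; probe or stimulus: 7 nM biotin-RetCOR; doses: compound at 4.8 µM, single dose; schedule: Compound–protein incubation for 5 h at 4 °C; detection: time-resolved FRET; read-out: percent inhibition; controls: biotin wells as high control, 0.6% DMSO wells as low control; format: 1536-well plates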
NR2E3 ag-2 = NR2E3 agonists in two-hybrid cells, primary screen, cell-based, luminescence, CHO-S, Gal4-NCOR/VP16-NR2E3; Photoreceptor-specific nuclear receptor (Homo sapiens), Q9Y5X4; luciferase; inhibition of corepressor binding, % at 3.98 µM; hit rate 0.35% among 360,000; AID 602229, 2012;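 active = inhibition above the mean of all tested compounds plus 3 SD, cut at about 70% in these data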;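 note: higher means lower luciferase signal from less NR2E3 corepressor binding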
NR1D1 modulator = modulators of Rev-erb alpha DNA binding, primary screen, biochemical, FITC-DNA, fluorescence polarization, uHTS; hit rate 0.79% among 370,000; Nuclear receptor subfamily 1 group D member 1 (Homo sapiens), P20393; Rev-erbα–FITC-DNA binding, 90 min; activity, % at 10 µM;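 active = activity above about 14%, limit read from the data; passing the limit was not always enough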
PG9 bind confirm = binders of anti-gp120 antibody PG9, confirmation, biochemical, TR-FRET. AID 651571, 2012. hit rate 90% among 1,500. inhibition, % at 6.7 µM. shares compounds with PG9 binder. TR-FRET PG9 antibody binding; in the data active = inhibition above about 9%
PGV04 Ab binding = binders of control antibody PGV04, counter-screen for PG9 antibody binder project, biochemical, TR-FRET, distinct HIV envelope site | shares compounds with PG9 binder | hit rate 95% among 1,500 | TR-FRET PGV04 antibody-gp120 binding | inhibition, % at 6.7 µM | AID 651604, 2012; in the data active = inhibition above about 9.5%
PG9 binder DR = small-molecule binders of antibody PG9, dose response, biochemical, TR-FRET, HIV-1 gp120 antibody. shares compounds with PG9 binder. TR-FRET PG9 antibody-gp120 binding inhibition. IC50, µM. 95 tested, under 10 active. AID 651848, 2012; in the data active = IC50 below about 10 µM
PGV04 binding DR = binders of control antibody PGV04, dose response, counter-screen for PG9 antibody binder project, biochemical, TR-FRET, distinct HIV envelope site. shares compounds with PG9 binder. TR-FRET binding to control antibody PGV04. IC50, µM. hit rate 20% among 95
PG126 binding DR = binders of control antibody PG126, dose response, counter-screen for PG9 antibody binder project, biochemical, TR-FRET, distinct HIV envelope site. shares compounds with PG9 binder. TR-FRET binding to antibody PG126, counterscreen. IC50, µM. hit rate 20% among 95. AID 651939, 2012
Large screens that a line does not name were inactive (follow-up assays come after a bar, where shown). Cut-off read from the data, not from the text of the source, unless noted: active = IC50 below about 9 µM; inactive = the rest.

CCCCn1c(NC(=O)c2ccc(Br)o2)c(S(=O)(=O)c2ccccc2)c2nc3ccccc3nc21	PG9 binder 14 | PG9 bind confirm 18 | PGV04 Ab binding 24
Cc1ccccc1NC(=O)c1sc2nc3c(c(-c4ccco4)c2c1N)CCCC3	PG9 binder 71 | PG9 bind confirm 62 | PGV04 Ab binding 71
Cc1cccc(C(=O)OCC(=O)Nc2c(C)nn(-c3ccccc3)c2C)c1O	none
CCSc1nnc(NC(=O)c2csc(C)c2)s1	PG9 binder 12 | PG9 bind confirm 19 | PGV04 Ab binding 31
COc1ccc(NC(=O)c2cccs2)cn1	none
Cc1ccc(CN2CCS(=O)(=O)CC2)cc1	PG9 binder 11 | PG9 bind confirm inactive | PGV04 Ab binding 13
CCN(C(=O)CSc1nnc(-c2ccncc2)n1-c1ccccc1)C1CCS(=O)(=O)C1 (centres undefined)	none
CN1CCN(CCCNC(=O)c2ccc3c(c2)N(Cc2ccc(F)cc2)CCS3)CC1	PG9 binder 16.7 | PG9 bind confirm 15.3 | PGV04 Ab binding 23.8
Cc1ccc(NC(=O)c2sc3nc(C)cc(C)c3c2N)cc1	none
Nc1nc2ccc(Cl)cc2cc1C(=O)NCCc1ccc(O)cc1	none (no result: NR2E3 ag-1, NR2E3 ag-2)
Cc1onc(-c2ccccc2)c1C(=O)NCc1cccc(Cl)c1	none
Cc1ccnn1CCC(=O)N1CCCC(Nc2ccc(C(C)C)cc2)C1 (centres undefined)	none (no result: NR2E3 ag-1)
Cc1cc(N2C(=O)C(O)=C(C(=O)c3ccco3)C2c2ccc(Cl)cc2)no1 (centres undefined)	PG9 binder 16 | PG9 bind confirm 30 | PGV04 Ab binding 41
COC(=O)c1sccc1NC(=O)C1CC1	none
CC(C)Sc1nc(N)nc(-c2cccs2)c1C#N	none
COc1ccc(C(=O)CSc2nc(N)nc(SC)c2C#N)cc1	PG9 binder 21 | PG9 bind confirm 23 | PGV04 Ab binding 28
Cc1cccc2cc(C#N)c(SCC(=O)NNC(=O)Cc3ccccc3)nc12	PG9 binder 17.2 | PG9 bind confirm 34.6 | PGV04 Ab binding 28.3
CCOC(=O)Cn1c(=NC(=O)CC)sc2c(C)cc(C)cc21	PG9 binder 11 | PG9 bind confirm 15 | PGV04 Ab binding 23
Cc1cc(OCC(=O)OCC(=O)N(Cc2ccccc2)C(C)(C)C)ccc1Cl	none (no result: NR2E3 ag-1)
S=c1nc[nH]c2c1cnn2-c1ccccc1	PG9 binder 17 | PG9 bind confirm inactive | PGV04 Ab binding inactive | PG9 binder DR inactive | PGV04 binding DR inactive | PG126 binding DR inactive
COCCN(CCOC)S(=O)(=O)c1ccc(C(=O)Nc2nc(-c3ccncc3)cs2)cc1	PG9 binder 16 | PG9 bind confirm 16 | PGV04 Ab binding 21
Cc1ccc(Cl)cc1NS(=O)(=O)c1ccc(-n2cccn2)cc1	none
COc1ccc(CCn2c(-c3ccccc3)nc3c(c(=O)c4ccccc4n3C)c2=O)cc1	none (no result: NR2E3 ag-2)
COc1cccc(NC(=O)C2CCN(S(=O)(=O)c3ccc4c(c3)NC(=O)CO4)CC2)c1	none
COc1ccccc1NS(=O)(=O)c1cccc(NC(=O)c2[nH]c(C)c(C(C)=O)c2C)c1	PG9 binder 12 | PG9 bind confirm 21 | PGV04 Ab binding 19 | PG9 binder DR inactive | PGV04 binding DR inactive | PG126 binding DR inactive
O=c1oc([C@@H](O)c2ccccc2)cc2ccccc12	none (no result: NR2E3 ag-1)
Cc1ccc(NC(=O)CSc2nnc(-c3ccncc3)n2C)cc1C	PG9 binder 17 | PG9 bind confirm 15 | PGV04 Ab binding 40
COc1cccc(C2/C(=C(\O)c3ccc(OC)c(OC)c3)C(=O)C(=O)N2c2cc(C)on2)c1 (centres undefined)	PG9 binder 14.2 | PG9 bind confirm 24.6 | PGV04 Ab binding 33.7
COc1ccc(CNC(=O)C(C#N)c2nc3ccccc3nc2N2CCN(C)CC2)cc1 (centres undefined)	none
N#Cc1cnn2c(N)c(-c3ccc(Cl)cc3)cnc12	PG9 binder 15.5 | PG9 bind confirm 24.3 | PGV04 Ab binding 42.8
O=C(CNC(=O)c1ccc(Br)cc1)NCCc1nc2ccccc2[nH]1	none
COc1cc(OC)c(NS(=O)(=O)c2cc(C(=O)OCC(=O)NCC3CCCO3)ccc2OC)cc1Cl (centres undefined)	none
CCc1ccc2nc(NC(=O)Cn3cnc4ccccc4c3=O)sc2c1	none
Cc1ccc2c(n1)sc1c(N)ncnc12	PG9 binder 24 | PG9 bind confirm 22 | PGV04 Ab binding 32
CC1CCN(C(=O)c2ncn3c2C(=O)N[C@H](C)C3)CC1	none (no result: NR2E3 ag-1, NR2E3 ag-2)
CCn1c(SCC(=O)Nc2nc3ccccc3s2)nnc1-c1ccc(Br)cc1	PG9 binder 21.1 | PG9 bind confirm 23.4 | PGV04 Ab binding 35.1
O=C(COC(=O)c1cn(-c2ccccc2)nc1-c1cccs1)NC1CC1	none
CCCc1cc(=O)n2[nH]c(-c3cccc(Br)c3)cc2n1	PG9 binder 16 | PG9 bind confirm 18 | PGV04 Ab binding 29
Cc1cc(Br)cn2cc(C(=O)O)nc12	PG9 binder 16 | PG9 bind confirm 21 | PGV04 Ab binding 26
Cc1cc(N2C(=O)C(O)=C(C(=O)c3ccc(C)o3)C2c2cccs2)no1 (centres undefined)	PG9 binder 9.6 | PG9 bind confirm 17 | PGV04 Ab binding 25

Compound activity as filed in PubChem BioAssay.
